# ChEMBL document CHEMBL3272167, “Antimalarials. 3. 1,2,4-Triazines” (J Med Chem, 1976)
# Active and inactive are the calls of the source. No cut-off for these calls is given here.
# Experiments:
# Plasmodium berghei [1] = test: Antimalarial activity against trophozoite Plasmodium berghei infected in mouse assessed as increase in mean survival time administered as single dose 72 hrs after parasite infection; assay type: functional, organism-based
# In short: (§1)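 Mice were infected with P. berghei trophozoites and given one subcutaneous dose of test compound 72 h later, up to a maximum of 640 mg/kg. Mean survival time of treated mice was compared with untreated controls. A 2.5-day prolongation counted as significant, and activity required a mean survival of at least 12 days. Cure meant 60-day survival without parasitemia.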
# Plasmodium gallinaceum [2] = test: Antimalarial activity against Plasmodium gallinaceum infected in chick assessed as increase in mean survival time at 480 mg/kg, sc administered as single dose 72 hrs after parasite infection; settings: route subcutaneous
# Plasmodium berghei [3] = test: Antimalarial activity against trophozoite Plasmodium berghei infected in mouse assessed as increase in mean survival time at 640 mg/kg, sc administered as single dose 72 hrs after parasite infection; assay type: functional; settings: route subcutaneous
# In short: (§2)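 Mice were infected with P. berghei trophozoites and given one subcutaneous dose of test compound 72 h later. The read-out was the increase in mean survival time of treated over control animals (MSTT vs MSTC); prolongation of 2.5 days was taken as significant, and a 12-day minimum mean survival was required for activity. Survivors at 60 days without parasitemia counted as cured. The maximum dose was 640 mg/kg.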
# Plasmodium berghei [4] = test: Antimalarial activity against trophozoite Plasmodium berghei infected in mouse assessed as increase in mean survival time at 10 mg/kg, sc administered as single dose 72 hrs after parasite infection; assay type: functional; settings: route subcutaneous; in short: as §2
# Plasmodium gallinaceum [5] = test: Antimalarial activity against Plasmodium gallinaceum infected in chick assessed as increase in mean survival time at 640 mg/kg, sc administered as single dose 72 hrs after parasite infection; settings: route subcutaneous
# Plasmodium berghei [6] = test: Antimalarial activity against trophozoite Plasmodium berghei infected in mouse assessed as increase in mean survival time at 320 mg/kg, sc administered as single dose 72 hrs after parasite infection; assay type: functional; settings: route subcutaneous; in short: as §2
# Plasmodium berghei [7] = test: Antimalarial activity against trophozoite Plasmodium berghei infected in mouse assessed as increase in mean survival time at 80 mg/kg, sc administered as single dose 72 hrs after parasite infection; assay type: functional; settings: route subcutaneous; in short: as §2
# Mus musculus [8] = test: Toxicity in trophozoite Plasmodium berghei infected in mouse at 640 mg/kg, sc administered as single dose 72 hrs after parasite infection; assay type: organism-based; design: dose 640 mg/kg, route subcutaneous; settings: in vivo; in short: as §1
# Gallus gallus (chicken) [9] = test: Toxicity in Plasmodium gallinaceum infected in chick at 480 mg/kg, sc administered as single dose 72 hrs after parasite infection; settings: in vivo
# Plasmodium berghei [10] = test: Antimalarial activity against trophozoite Plasmodium berghei infected in mouse assessed as increase in mean survival time at 160 mg/kg, sc administered as single dose 72 hrs after parasite infection; assay type: functional; settings: route subcutaneous; in short: as §2
# Plasmodium berghei [11] = test: Antimalarial activity against trophozoite Plasmodium berghei infected in mouse assessed as increase in mean survival time at 20 mg/kg, sc administered as single dose 72 hrs after parasite infection; assay type: functional; settings: route subcutaneous; in short: as §2
# Plasmodium gallinaceum [12] = test: Antimalarial activity against Plasmodium gallinaceum infected in chick assessed as increase in mean survival time at 240 mg/kg, sc administered as single dose 72 hrs after parasite infection; settings: route subcutaneous
# Plasmodium berghei [13] = test: Antimalarial activity against trophozoite Plasmodium berghei infected in mouse assessed as increase in mean survival time at 40 mg/kg, sc administered as single dose 72 hrs after parasite infection; assay type: functional; settings: route subcutaneous; in short: as §2
# Mus musculus [14] = test: Toxicity in trophozoite Plasmodium berghei infected in sc dosed mouse administered as single dose 72 hrs after parasite infection; assay type: organism-based; settings: in vivo; in short: as §1
# Plasmodium gallinaceum [15] = test: Antimalarial activity against Plasmodium gallinaceum infected in chick assessed as increase in mean survival time at 320 mg/kg, sc administered as single dose 72 hrs after parasite infection; settings: route subcutaneous
# Gallus gallus (chicken) [16] = test: Toxicity in Plasmodium gallinaceum infected in chick at 640 mg/kg, sc administered as single dose 72 hrs after parasite infection; settings: in vivo
# Plasmodium gallinaceum [17] = test: Antimalarial activity against Plasmodium gallinaceum infected in chick assessed as increase in mean survival time at 160 mg/kg, sc administered as single dose 72 hrs after parasite infection; settings: route subcutaneous
# Plasmodium gallinaceum [18] = test: Antimalarial activity against Plasmodium gallinaceum infected in chick assessed as increase in mean survival time at 80 mg/kg, sc administered as single dose 72 hrs after parasite infection; settings: route subcutaneous
smiles,measurement,setting,value
CN(C)/C=N/c1nnc(-c2ccc3c(c2)OCO3)c(/N=C/N(C)C)n1,Activity,Plasmodium berghei [1],inactive
same,T/C,Plasmodium gallinaceum [2],1.5
same,MST,Plasmodium berghei [3],5.9 days
Cc1ccc(-c2nnc(N)nc2N)cc1Cl,T/C,Plasmodium berghei [3],9.9
Nc1nnc(-c2ccc(C(F)(F)F)cc2)c(N)n1,T/C,Plasmodium berghei [4],6.8
same,T/C,Plasmodium gallinaceum [5],9.9
same,T/C,Plasmodium berghei [6],0
same,T/C,Plasmodium berghei [7],0
same,T/C,Plasmodium gallinaceum [2],9.9
same,T/C,Plasmodium berghei [3],0
same,Activity,Mus musculus [8],Toxic
same,Activity,Gallus gallus (chicken) [9],Toxic
same,T/C,Plasmodium berghei [10],0
same,T/C,Plasmodium berghei [11],12.8
same,T/C,Plasmodium gallinaceum [12],6.4
same,T/C,Plasmodium berghei [13],12.8
Cc1ccc(-c2nnc(N)nc2N)cc1C,MST,Plasmodium berghei [3],4.9 days
CS(=O)(=O)c1ccc(-c2nnc(N)nc2N)cc1,Activity,Mus musculus [14],Toxic
COc1ccc(-c2nnc(N)nc2N)cc1OC,T/C,Plasmodium gallinaceum [15],7
same,MST,Plasmodium berghei [6],10.1 days
same,MST,Plasmodium berghei [3],11.7 days
Cc1ccc(S(=O)(=O)NC(=O)Nc2nnc(-c3ccc4c(c3)OCO4)c(N)n2)cc1,Activity,Plasmodium berghei [1],inactive
Cc1nnc(S)nc1S,T/C,Plasmodium gallinaceum [5],4.4
same,Activity,Gallus gallus (chicken) [16],Toxic
same,Activity,Mus musculus [14],Toxic
COc1ccc(-c2nnc(NC(=O)Nc3ccccc3)nc2N)cc1OC,Activity,Plasmodium berghei [1],inactive
N#C/C(=N/NC(=N)N)c1cccs1.O=[N+]([O-])O,Activity,Mus musculus [14],Toxic
Cc1n[nH]c(=S)[nH]c1=O,Activity,Mus musculus [14],Toxic
Nc1nnc(-c2ccccc2)c(-c2ccccc2)n1,Activity,Mus musculus [14],Toxic
COc1ccc(-c2nnc(/N=C/N(C)C)nc2/N=C/N(C)C)cc1OC,Activity,Plasmodium berghei [1],inactive
CSc1nnc(C)c(SC)n1,Activity,Mus musculus [14],Toxic
Nc1nnc(-c2cccc(C(F)(F)F)c2)c(N)n1,T/C,Plasmodium gallinaceum [15],1.5
same,MST,Plasmodium berghei [3],4.6 days
same,T/C,Plasmodium gallinaceum [12],2.2
Nc1nnc(-c2ccc3c(c2)OCO3)c(N)n1,T/C,Plasmodium gallinaceum [15],3.2
same,T/C,Plasmodium berghei [6],12.2
same,T/C,Plasmodium berghei [3],15.4
same,T/C,Plasmodium gallinaceum [17],3.2
same,T/C,Plasmodium gallinaceum [18],1.7
same,T/C,Plasmodium berghei [10],7.1
Cc1nnc(N)nc1C,Activity,Plasmodium berghei [1],inactive
same,MST,Plasmodium berghei [3],4.2 days
